From PubChem BioAssay
The source made the active and inactive calls.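 Rule for the calls, unless noted: active = inhibition above 20% together with a positive visual image hit; inconclusive = visual image hit but inhibition not above 20%; inactive = no visual image hit.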

Assays:
[1] = inhibitors of TNFa-induced NFkB p65 translocation, primary screen, imaging, HUVEC, MLSMR starter and 10KST1 sets (AID 438); conditions: HUVEC TNFa-induced p65 nuclear translocation; cell count: measured here: nuclei count (cytotoxicity indicator), at 2.08 µM; inhibition: at 2 µM, stronger effect = higher value, 0% TNFa-plus-vehicle, 100% no-TNFa wells;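 note: compound added about 3h40 before a 20 min TNFalpha stimulation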;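 for inhibition: signal is the nuclear over cytoplasmic p65 intensity ratio per well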
[2] = endothelial E-selectin expression blockers – imaging, HUVEC, immunofluorescence, MLSMR starter and 10KST1 sets, primary screen (AID 487;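 active = visually confirmed hit in the image check and inhibition above 20%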;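 for inhibition: signal is fraction of cell area covered by stained E-selectin grains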;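 for nuclei count: 100% = median nuclei count of all wells on the same plate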); conditions: HUVEC TNFalpha-induced E-selectin immunofluorescence imaging, at 2 µM; inhibition: stronger effect = higher value; nuclei count: measured here: cell number, toxicity
[3] = Primary imaging screen for DUSP6 inhibitors that restore phospho-Erk in transfected HeLa cells, chemical complementation (AID 609;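 active = compounds giving at least 50% inhibition in the cell-based MKP-3 phosphatase rescue imaging test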;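 for inhibition: phospho-Erk level distribution per well compared with pooled transfected vehicle control wells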); conditions: HeLa MKP-3 transfected, phospho-Erk imaging KS statistic, at 10 µM, cells stimulated with TPA for 15 min
[4] = molecular target: Dual specificity protein phosphatase 6 (Homo sapiens) (UniProt Q16828); test: as above; conditions: HeLa MKP-3 transfected, phospho-Erk imaging KS statistic; at 10 µM; stronger effect = higher value; cells stimulated with TPA for 15 min
[5] = molecular target: Voltage-gated potassium channel subunit beta-2 (Rattus norvegicus) (UniProt P62483); test: inhibitors of rat Kvbeta2 reductase activity – biochemical, NADPH fluorescence, primary screen (AID 622;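 active = fluorescence slope higher than the sample average by over 3 SD, cut at about -0.22 in these data, passing the limit was not always enough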;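 note: slope of raw intensity against log time taken from 70 to 1610 s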); conditions: recombinant KvBeta, 4-cyanobenzaldehyde reduction, at 10 µM, stronger effect = higher value
[6] = molecular target: Voltage-gated potassium channel subunit beta-2 (Rattus norvegicus) (UniProt P62483); test: enhancers of rat Kvbeta2 NADPH turnover – biochemical, NADPH fluorescence, primary screen (AID 623;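 active = NADPH fluorescence slope more negative than the mean of all samples by about 3 SD, 99.7% confidence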;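 note: fluorescence intensity change per second fitted from 20 to 320 s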); conditions: Recombinant KvBeta, NADPH fluorescence decrease slope, 10 min; at 10 µM; stronger effect = lower value
[7] = molecular target: Muscarinic acetylcholine receptor M4 (Homo sapiens) (UniProt P08173); test: M4-linked GIRK flux change, two-sided – cell-based, HEK293 M4/GIRK, thallium flux, BTC-AM, M4 allosteric agonist project, primary screen (AID 625;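 active = fluorescence slope after compound addition differing from the mean of all tested samples at 99.7% confidence, mostly higher but some lower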;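 note: thallium influx through GIRK channels coupled to M4 in HEK293 cells with BTC-AM dye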); conditions: at 10 µM, actives lie on both sides
Outline: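 Assay system: HEK293 cells with M4 receptor and GIRK channels / Controls: carbachol and DMSO controls / Schedule: 1 h dye loading, 2 min kinetic read / Technique: kinetic fluorescence with BTC-AM dye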

[8] = inhibitors of larval lipid processing in zebrafish, primary screen, whole organism, PED6 fluorescence, gall bladder and intestine (AID 686;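 active = a full or partial loss of lipid-probe fluorescence in the fish gall bladder, intestine or both, judged by eye; inactive = no fluorescence loss, or compound toxic to the fish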;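 note: larvae 5 to 7 days old with five fish per well; signal comes from phospholipase A2 cleavage of quenched PED6 carried via bile; overnight exposure to compound and PED6 before scoring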); conditions: Zebrafish larvae PED6 lipid processing, fluorescence scoring; screened at 20 µM (by protocol)
Outline: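 Doses: 20 µM single dose. Test system: live zebrafish larvae aged 5-7 days, whole organism. Quantity: five larvae per well. Measured by: By-eye fluorescence microscopy. Reagent: ingested quenched lipid PED6 at 100 nM. Read-out: visual per-well fluorescence inhibition score. Times: overnight exposure of larvae to compound plus PED6.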

[9] = loss of swimming-algae plug formation – whole organism, Chlamydomonas reinhardtii, WT vs cilia-less mutant, absorbance, 96-well, primary screen (AID 463189;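 active = inhibition at or above 50% relative to wild type and mutant plate controls; inactive = inhibition below 50%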;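 note: 0% = wild type cc124 cells in DMSO and 100% = ciliumless bld1 mutant cells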); conditions: Chlamydomonas reinhardtii gravitaxis, OD600 absorbance, 2 days; at 10 µM; stronger effect = higher value
[10] = measured here: cell density z-score
[11] = measured here: nuclear c-Myc green intensity z-score
[12] = measured here: nuclear pErk red intensity z-score, stronger effect = higher value

Sequence of Dual specificity protein phosphatase 6 (Homo sapiens) (Q16828 whole entry, looked up): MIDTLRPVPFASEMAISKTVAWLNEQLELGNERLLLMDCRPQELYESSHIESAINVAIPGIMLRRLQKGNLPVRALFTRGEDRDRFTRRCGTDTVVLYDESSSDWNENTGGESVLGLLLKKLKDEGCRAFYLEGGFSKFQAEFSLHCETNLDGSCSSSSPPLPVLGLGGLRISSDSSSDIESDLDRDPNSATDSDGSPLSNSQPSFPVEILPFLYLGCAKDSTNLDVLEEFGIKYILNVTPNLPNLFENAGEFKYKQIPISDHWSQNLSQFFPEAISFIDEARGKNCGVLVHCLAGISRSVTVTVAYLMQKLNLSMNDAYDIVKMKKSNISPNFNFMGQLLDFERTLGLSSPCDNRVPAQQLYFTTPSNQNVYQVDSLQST
Sequence of Muscarinic acetylcholine receptor M4 (Homo sapiens) (P08173 whole entry, looked up): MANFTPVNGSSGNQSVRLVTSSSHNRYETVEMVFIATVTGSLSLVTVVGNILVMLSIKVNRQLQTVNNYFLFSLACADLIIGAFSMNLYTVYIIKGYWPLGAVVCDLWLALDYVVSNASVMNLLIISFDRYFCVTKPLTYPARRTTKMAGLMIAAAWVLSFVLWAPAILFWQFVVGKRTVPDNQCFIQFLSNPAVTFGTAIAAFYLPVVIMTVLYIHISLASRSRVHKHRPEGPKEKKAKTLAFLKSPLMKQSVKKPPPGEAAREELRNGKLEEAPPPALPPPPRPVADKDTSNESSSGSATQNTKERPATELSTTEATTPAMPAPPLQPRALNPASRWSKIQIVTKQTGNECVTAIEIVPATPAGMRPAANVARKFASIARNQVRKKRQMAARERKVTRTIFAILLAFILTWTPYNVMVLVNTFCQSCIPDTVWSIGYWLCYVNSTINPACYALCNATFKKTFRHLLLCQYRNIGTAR
Sequence of Voltage-gated potassium channel subunit beta-2 (Rattus norvegicus) (P62483 whole entry, looked up): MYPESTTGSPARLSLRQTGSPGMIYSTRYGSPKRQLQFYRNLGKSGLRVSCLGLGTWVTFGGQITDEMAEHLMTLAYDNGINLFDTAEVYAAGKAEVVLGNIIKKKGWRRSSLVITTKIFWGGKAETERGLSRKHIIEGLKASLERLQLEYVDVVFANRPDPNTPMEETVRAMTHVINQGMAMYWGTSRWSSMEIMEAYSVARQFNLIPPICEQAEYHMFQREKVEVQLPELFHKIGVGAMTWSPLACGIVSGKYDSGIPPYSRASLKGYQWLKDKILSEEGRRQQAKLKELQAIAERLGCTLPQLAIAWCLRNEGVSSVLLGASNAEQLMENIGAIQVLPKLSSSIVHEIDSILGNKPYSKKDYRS

Structure (SMILES) | cell count [1] | inhibition [1] | inhibition [2] | nuclei count [2] [%] | z-score [3, 10] | z-score [3, 11] | z-score [3, 12] | inhibition [4] | fluorescence slope [5] | NADPH fluorescence slope [6] | fluorescence slope [7] | outcome [8] | inhibition [9]
Cc1ccc(CNc2oc(COc3ccccc3Cl)nc2C#N)cc1 | 402 | -2.8% (inactive) | -40.3% (inactive) | 82.6 | -0.405 | -0.319 | -0.994 | 4.37% (inactive) | -0.387 (inactive) | 2.1e-06 (inactive) | 0.00728 (inactive) | inactive | 28.6% (inactive)
C=CCOn1c(=O)c(-c2ccc(OC)cc2)[n+]([O-])c2ccccc21 | 586 | -10.1% (inactive) | -77.9% (inactive) | 148 | 0.271 | 0.00215 | -0.813 | 13.9% (inactive) | -0.416 (inactive) | -5.2e-05 (inactive) | 0.00502 (inactive) | inactive | 19.7% (inactive)
CC1(C)CC(=O)C(C=Nc2ccc(Cl)cn2)=C(O)C1 | 493 | -2.2% (inactive) | -68.2% (inactive) | 114 | 0.174 | -1.57 | 0.727 | 15.9% (inactive) | -0.464 (inactive) | -2.5e-06 (inactive) | 0.0108 (inactive) | inactive | 35.7% (inactive)
CCN(CC)c1ccc(C2Nc3cccc4cccc(c34)N2)c(O)c1 | 571 | 2.2% (inactive) | -102% (inactive) | 134 | 0.205 | -0.845 | -0.409 | -0.584% (inactive) | -0.397 (inactive) | -7.3e-05 (inactive) | 0.00286 (inactive) | active; no signal in gallbladder and intestine | 40% (inactive)
CSc1nc2sc3c(c2c2nncn12)CCC3 | 595 | -9.4% (inactive) | -93% (inactive) | 148 | -0.00236 | -1.35 | -0.539 | -13.3% (inactive) | -0.46 (inactive) | -9.7e-05 (inactive) | 0.00506 (inactive) | inactive | 46.8% (inactive)
NC(=O)CSc1nnc2n(-c3ccccc3)c(=O)c3c4c(sc3n12)CCCCC4 | 376 | -1.4% (inactive) | -45.3% (inactive) | 193 | -0.963 | 1.04 | 0.285 | -2.59% (inactive) | -0.51 (inactive) | -0.000119 (inactive) | 0.00448 (inactive) | inactive | 7.56% (inactive)
COc1ccc(C2C(C#N)=C(C)NC3=C2C(=O)c2ccccc23)cc1 (stereo unspecified) | 678 | 0.7% (inactive) | -27.5% (inactive) | 145 | 1.09 | 1.69 | -1.69 | 21.8% (inactive) | -0.5 (inactive) | -4.8e-05 (inactive) | 0.00419 (inactive) | inactive | -2.6% (inactive)
NC(=O)C1CCN(CCC(=O)Nc2ccc(Br)cc2)CC1 | 619 | -14.3% (inactive) | -30.8% (inactive) | 163 | 0.663 | -1.51 | 0.0444 | 7.42% (inactive) | -0.426 (inactive) | -5.4e-05 (inactive) | 0.00492 (inactive) | inactive | 44% (inactive)
CCCSc1nc(N2CCOCC2)c2c(c1C#N)CCCC2 | 569 | -12.9% (inactive) | -93.9% (inactive) | 147 | 0.303 | 0.327 | 2.25 | 10.9% (inactive) | -0.467 (inactive) | -0.000102 (inactive) | 0.00772 (inactive) | inactive | 5.19% (inactive)
COc1ccc(N2C(=O)C3C(C2=O)C2C=CC3C23CC3)c(OC)c1 (stereo unspecified) | 517 | -4.2% (inactive) | 41.1% (inactive) | 197 | 0.465 | -0.843 | 1.05 | 11.9% (inactive) | -0.422 (inactive) | -4.3e-05 (inactive) | 0.00475 (inactive) | inactive | 24.5% (inactive)
C=CCOc1ccc(/C(O)=C2/C(=O)C(=O)N(CCCN3CCOCC3)C2c2ccc(OC)cc2)cc1 (stereo unspecified) | 409 | -10.2% (inactive) | -115% (inactive) | 131 | 0.861 | -1.19 | 0.613 | 14% (inactive) | -0.455 (inactive) | -0.000145 (inactive) | 0.00475 (inactive) | inactive | 25.3% (inactive)
COc1cccc(N2CCN(C(=O)c3ccc(=O)oc3)CC2C)c1 (stereo unspecified) | 548 | -13.7% (inactive) | -2.6% (inactive) | 114 | 0.444 | -0.0742 | 1.46 | -2.91% (inactive) | -0.418 (inactive) | 6.4e-07 (inactive) | 0.00472 (inactive) | inactive | 13.7% (inactive)
COC(=O)CSc1nc(C)c(Oc2ccccc2)c(=O)[nH]1 | 726 | 7.2% (inactive) | -102% (inactive) | 162 | -1.93 | 2.21 | -0.257 | -2.09% (inactive) | -0.424 (inactive) | -5.8e-05 (inactive) | 0.00506 (inactive) | inactive | -8.15% (inactive)
Cn1c(=O)[nH]c2cc(Cl)cnc21 | 378 | -14% (inactive) | -133% (inactive) | 108 | 0.823 | -0.334 | -1.3 | 3.42% (inactive) | -0.492 (inactive) | -3.9e-05 (inactive) | 0.00408 (inactive) | inactive | 9.47% (inactive)
CSc1cc(C)nc(N(C)C(C)=O)n1 | 672 | -1.4% (inactive) | -9.4% (inactive) | 145 | -2.7 | 1.16 | 0.496 | 5.35% (inactive) | -0.421 (inactive) | -5.5e-05 (inactive) | 0.00511 (inactive) | inactive | -6.47% (inactive)
CCOC(=O)CNS(=O)(=O)c1cc(-c2n[nH]c(=O)c3ccccc23)ccc1C | 550 | -12.6% (inactive) | -67% (inactive) | 151 | 2.42 | 0.186 | 0.634 | 20.2% (inactive) | -0.47 (inactive) | -0.000102 (inactive) | 0.00467 (inactive) | inactive | 2.8% (inactive)
COc1ccc(C2NC(=O)NC(O)(C(F)(F)F)C2C(=O)c2ccc(F)cc2)cc1 (stereo unspecified) | 632 | 6.6% (inactive) | -68.3% (inactive) | 159 | -1.22 | 1.16 | 0.887 | -0.674% (inactive) | -0.479 (inactive) | -5.2e-05 (inactive) | 0.00666 (inactive) | inactive | -6.15% (inactive)
COc1ccc(/C(O)=C2/C(=O)C(=O)N(CCCN(C)C)C2c2ccc(C)o2)cc1Cl (stereo unspecified) | 709 | -8.3% (inactive) | -108% (inactive) | 146 | -0.0808 | -0.238 | -0.0387 | -6.48% (inactive) | -0.48 (inactive) | -4.6e-05 (inactive) | 0.0051 (inactive) | inactive | 18.3% (inactive)
COc1cc(/C=N/n2nnnc2N)ccc1O | 594 | -13% (inactive) | -19.6% (inactive) | 150 | 0.109 | -0.705 | -0.571 | 17.7% (inactive) | -0.448 (inactive) | -0.000221 (inactive) | 0.00627 (inactive) | inactive | 14% (inactive)
Cn1c(=O)c2c(nc(NCc3ccc4c(c3)OCO4)n2Cc2ccccc2)n(C)c1=O | 656 | -20.1% (inactive) | -108% (inactive) | 96.2 | -0.797 | -1.34 | -1.17 | -7.93% (inactive) | -0.5 (inactive) | -0.000109 (inactive) | 0.00776 (inactive) | inactive | -2.21% (inactive)
COc1ccc(CN(C)CCc2ccccn2)c(OC)c1OC | 494 | -4.5% (inactive) | -90.8% (inactive) | 151 | -1.25 | -0.772 | 0.512 | -3.95% (inactive) | -0.419 (inactive) | -3.4e-05 (inactive) | 0.00521 (inactive) | inactive | 18.3% (inactive)
Cc1ccc(CNC(=O)c2cc3c(=O)n4ccccc4nc3n(CC3CCCO3)c2=N)cc1 (stereo unspecified) | 542 | -11.9% (inactive) | -40.3% (inactive) | 93.4 | -0.636 | 0.681 | -1.25 | 2.71% (inactive) | -0.331 (inactive) | -2.1e-05 (inactive) | -0.000734 (active) | inactive | 32.5% (inactive)
Cn1c(NCCCO)nc2c1c(=O)n(Cc1ccccc1F)c(=O)n2C | 691 | -14.5% (inactive) | -160% (inactive) | 167 | -0.594 | -1.48 | 0.588 | 1.9e-07% (inactive) | -0.512 (inactive) | -3.1e-05 (inactive) | 0.00567 (inactive) | inactive | 7.04% (inactive)
CCN(CC)CCNc1ncnc2c1[nH]c1ccc(OC)cc12 | 595 | -7.6% (inactive) | -67.9% (inactive) | 150 | 1.23 | -0.0798 | -1.12 | 3.42% (inactive) | -0.236 (inactive) | 1.1e-06 (inactive) | 0.00672 (inactive) | inactive | 6% (inactive)
Cc1nnc2n(C3CCCCC3)c(=O)c3c4c(sc3n12)COC(C)(C)C4 | 471 | -0.7% (inactive) | -19% (inactive) | 96.4 | -2.3 | 1.13 | -0.467 | -3.97% (inactive) | -0.389 (inactive) | 7.7e-06 (inactive) | 0.00567 (inactive) | inactive | 11.1% (inactive)
N#Cc1nc(COc2ccccc2Cl)oc1NCc1ccc(F)cc1 | 432 | -1.7% (inactive) | -89.3% (inactive) | 182 | -1.38 | 0.104 | 0.625 | 2.71% (inactive) | -0.373 (inactive) | -3.8e-05 (inactive) | 0.00509 (inactive) | inactive | -1.44% (inactive)
CCc1[nH]c(=O)c(C#N)c2c1CSC(C)(C)C2 | 678 | -9.4% (inactive) | -211% (inactive) | 166 | 0.402 | 0.0532 | -0.896 | -6.06% (inactive) | -0.471 (inactive) | -6.8e-05 (inactive) | 0.00604 (inactive) | inactive | 11.4% (inactive)
